The source made the active and inactive calls. No cut-off for these calls is given here.

Experiment [1] concerns HaCaT. Description: Activation of AMPK/SIRT1 in human HaCaT cells assessed as nitric oxide production incubated for 1 hr by DAF-2D staining-based fluorescence assay. In kind it is cell-based. The method, boiled down: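 HaCaT keratinocytes grown in DMEM with 10% FBS and antibiotics. Cells treated 1 h (single-point 1 µM; dose-response at 5, 25, 50 µM). 5 µM DAF-2D added to complete medium. Cells then washed in PBS, trypsinized and analysed by flow cytometry for DAF fluorescence (ex 485/em 538 nm). Read-out is % DAF-positive cells relative to DMSO control.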

Experiment [2] relates to HaCaT. Description: Activation of AMPK/SIRT1 in human HaCaT cells assessed as nitric oxide production at 10 uM incubated for 1 hr in presence of compound C by DAF-2D staining-based fluorescence assay. It counts as cell-based. The method, boiled down: (§1)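 HaCaT cells in DMEM with 10% FBS. DHP (10 µM) given for 1 h alone or together with 10 µM AMPK inhibitor compound C or 10 µM SIRT1 inhibitor EX-527. Intracellular NO read by flow cytometry after loading with 5 µM DAF-2D in medium (ex 485/em 538 nm). Expressed as % DAF-positive cells versus DMSO.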

Experiment [3] concerns HaCaT. Nature of the experiment: Activation of AMPK/SIRT1 in human HaCaT cells assessed as nitric oxide production at 10 uM incubated for 1 hr in presence of EX-527 by DAF-2D staining-based fluorescence assay. It counts as cell-based. The method, boiled down:
as §1

For experiment [4], the target named is T1, NAD-dependent protein deacetylase sirtuin-1 (Homo sapiens) (UniProt Q96EB6).
T1 sequence (whole entry): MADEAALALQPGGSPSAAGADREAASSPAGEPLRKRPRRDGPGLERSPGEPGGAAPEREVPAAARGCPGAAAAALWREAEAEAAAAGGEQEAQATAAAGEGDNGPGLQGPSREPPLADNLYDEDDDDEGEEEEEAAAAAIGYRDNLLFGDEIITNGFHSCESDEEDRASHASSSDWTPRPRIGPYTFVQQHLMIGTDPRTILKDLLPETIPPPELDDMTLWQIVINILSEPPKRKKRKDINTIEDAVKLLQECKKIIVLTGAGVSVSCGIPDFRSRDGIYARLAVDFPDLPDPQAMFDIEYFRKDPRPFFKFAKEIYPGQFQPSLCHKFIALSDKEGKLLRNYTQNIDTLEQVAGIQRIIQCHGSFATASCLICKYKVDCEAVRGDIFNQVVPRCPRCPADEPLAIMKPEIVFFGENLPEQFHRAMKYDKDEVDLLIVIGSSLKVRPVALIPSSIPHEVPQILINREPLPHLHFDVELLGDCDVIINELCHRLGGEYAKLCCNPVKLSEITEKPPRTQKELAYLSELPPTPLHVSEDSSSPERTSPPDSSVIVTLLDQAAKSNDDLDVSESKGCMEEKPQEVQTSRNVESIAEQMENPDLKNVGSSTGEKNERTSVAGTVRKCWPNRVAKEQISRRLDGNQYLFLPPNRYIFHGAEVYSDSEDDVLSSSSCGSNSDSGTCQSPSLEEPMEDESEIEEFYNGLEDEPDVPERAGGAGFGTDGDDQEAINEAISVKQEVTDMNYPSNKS
Description: Activation of SIRT1 in […] at 1 uM by fluorimetric assay. It counts as cell-free. The conditions noted are these: HaCaT, TDE = time-dependent effect.

The subject of another experiment is C2C12. Description: Activation of AMPK/SIRT1 in mouse C2C12 cells assessed as increase in mitochondrial density at 30 uM after 16 hrs by Mitotracker Green staining-based confocal microscopy. It counts as cell-based. The method, boiled down: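 Murine C2C12 myoblasts plated on coverslips and grown overnight at 37 °C, 5% CO2. Then switched to serum-free HBSS, pH 7.4, and treated 16 h at 30 µM, alone or with 5 µM compound C or EX-527. Mitotracker Green (200 nM final) added for the last 30 min. Cells fixed in 4% paraformaldehyde, permeabilized and imaged by confocal microscopy, with settings fixed on untreated cells. Plate fluorescence also quantified.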

Another experiment relates to HT-29. Description: Antiproliferative activity against human HT-29 cells assessed as cell viability after 72 hrs by MTT assay. The conditions noted are these: HT-29, 72 h. In kind it is functional, cell-based. The method, boiled down:
(§2)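 Cells grown in RPMI with 10% fetal calf serum and penicillin, seeded in sextuplicate at 3 × 10^3 cells/well. After 24 h, cells were exposed 72 h to 5–200 µM. Viability was measured by MTT and expressed as treated/untreated × 100. IC50 was calculated from three independent experiments, reported as mean ± SD.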
In general terms: Tetrazolium assays rely on reduction of a dye to a coloured formazan, in cell work by metabolically active cells.

The test system of the next experiment is HCT-116. Description: Antiproliferative activity against human HCT116 cells assessed as cell viability after 72 hrs by MTT assay. The conditions noted are these: HCT-116, 72 h. It counts as functional, cell-based. The method, boiled down:
as §2

The subject of the next experiment is Caov-3 cell line. Nature of the experiment: Antiproliferative activity against human Caov3 cells assessed as cell viability after 72 hrs by MTT assay. In kind it is functional, cell-based. The conditions noted are these: Caov-3, 72 h. The method, boiled down: as §2
Another experiment has as its system HEY. Nature of the experiment: Antiproliferative activity against human HEY cells assessed as cell viability after 72 hrs by MTT assay. In kind it is functional, cell-based. The method, boiled down:
as §2

`CCOC(=O)C1=CN(C(=O)c2ccccc2)C=C(C(=O)OCC)C1c1ccccc1`: the Activity result in the experiment with HaCaT [1] is “Dose-dependent effect”; in [4], “Tde”. Further, the outcome in the experiment on HaCaT [2] and in the experiment on HaCaT [3] was inactive. The outcome with C2C12 was Active. Further, the IC50 – broadly, the point on the concentration scale where inhibition reaches its midpoint – with HT-29 is 80 µM; in the experiment on HCT-116, 62 µM; in the experiment on Caov-3 cell line it was above 200 µM; with HEY, 143 µM.
